Measured values from ChEMBL document CHEMBL2146385, “Synthesis and antiviral evaluation of bis(POM) prodrugs of (E)-[4'-phosphono-but-2'-en-1'-yl]purine nucleosides” (Eur J Med Chem, 2012).
Calls of active or inactive are those of the source. The calls are words filed in the database; no cut-off is given here.

Experiments:
[1] = system: Human alphaherpesvirus 1; test: Antiviral activity against HSV1 KOS infected in HEL assessed as inhibition of virus-induced cytopathicity after 3 days; type: functional, organism-based; settings: Human alphaherpesvirus 1, KOS, 72 h
[2] = system: Human alphaherpesvirus 3; test: Antiviral activity against thymidine kinase-deficient VZV 07/1 infected in human HEL cells assessed as reduction of virus-induced cytopathogenicity after 3 days; type: functional, organism-based; settings: Human alphaherpesvirus 3, 07/1, HEL, 72 h
[3] = system: Punta Toro virus; test: Antiviral activity against Punta Toro virus infected in african green monkey Vero assessed as inhibition of virus-induced cytopathicity after 3 days; type: functional, organism-based
In short: (§1)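 Confluent cell monolayers infected with 100 CCID50 of virus in the presence of test compound at 100, 20,... μM. Cytopathicity was scored once it was complete in untreated infected controls.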

[4] = system: Human alphaherpesvirus 2; test: Antiviral activity against HSV2 G infected in HEL assessed as inhibition of virus-induced cytopathicity after 3 days; type: functional, organism-based; settings: Human alphaherpesvirus 2, strain G, 72 h; in short: as §1
[5] = system: Vesicular stomatitis virus; test: Antiviral activity against Vesicular stomatitis virus infected in MDCK assessed as inhibition of virus-induced cytopathicity after 3 days; type: functional, organism-based
[6] = Cytotoxicity against HEL after 3 days; type: cell-based; settings: human, HEL cells
In short: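 HEL cells were seeded at 5×10^3 cells/well and allowed to grow for 24 h, then given medium with varying compound concentrations. After 3 days at 37 °C, cells were counted with a Coulter counter.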

[7] = system: Influenza B virus; test: Antiviral activity against Influenza B virus infected in MDCK assessed as inhibition of virus-induced cytopathicity after 3 days; type: functional, organism-based
[8] = system: Influenza A virus; test: Antiviral activity against Influenza A virus H3N2 infected in MDCK assessed as inhibition of virus-induced cytopathicity after 3 days; type: functional, organism-based
[9] = system: Vaccinia virus; test: Antiviral activity against Vaccinia virus infected in HEL assessed as inhibition of virus-induced cytopathicity after 3 days; type: functional, organism-based; settings: Orthopoxvirus vaccinia, 72 h
[10] = system: Mammalian orthoreovirus 1; test: Antiviral activity against Reovirus-1 infected in african green monkey Vero assessed as inhibition of virus-induced cytopathicity after 3 days; type: functional, organism-based; in short: as §1
[11] = system: Coxsackievirus B4; test: Antiviral activity against Coxsackievirus B4 infected in human HeLa assessed as inhibition of virus-induced cytopathicity after 3 days; type: functional, organism-based; in short: as §1
[12] = system: Human respirovirus 3; test: Antiviral activity against Parainfluenza-3 virus infected in african green monkey Vero assessed as inhibition of virus-induced cytopathicity after 3 days; type: functional, organism-based; in short: as §1
[13] = system: Human alphaherpesvirus 3; test: Antiviral activity against VZV OKA expressing thymidine kinase infected in HEL cells assessed as inhibition of virus-induced cytopathogenicity after 3 days; type: functional, cell-based; settings: Human alphaherpesvirus 3, strain Oka vaccine, 72 h
[14] = system: Human alphaherpesvirus 1; test: Antiviral activity against acyclovir-resistant thymidine kinase deficient HSV1 KOS infected in HEL assessed as inhibition of virus-induced cytopathicity after 3 days; type: functional, organism-based; settings: Human alphaherpesvirus 1, KOS, 72 h
[15] = system: Vesicular stomatitis virus; test: Antiviral activity against Vesicular stomatitis virus infected in human HeLa assessed as inhibition of virus-induced cytopathicity after 3 days; type: functional, organism-based
[16] = system: Influenza A virus; test: Antiviral activity against Influenza A virus H1N1 infected in MDCK assessed as inhibition of virus-induced cytopathicity after 3 days; type: functional, organism-based
[17] = system: Respiratory syncytial virus; test: Antiviral activity against Respiratory syncytial virus infected in human HeLa assessed as inhibition of virus-induced cytopathicity after 3 days; type: functional, organism-based; in short: as §1
[18] = Cytotoxicity against HEL assessed as minimum compound concentration causes microscopically detectable alteration of cell morphology after 3 days; type: cell-based; settings: human, HEL cells
[19] = system: Sindbis virus; test: Antiviral activity against Sindbis virus infected in african green monkey Vero assessed as inhibition of virus-induced cytopathicity after 3 days; type: functional, organism-based; in short: as §1

| SMILES | EC50 [1] | EC50 [2] | Activity [3] | EC50 [4] | Activity [5] | CC50 at 72 h [6] | Activity [7] | Activity [8] | EC50 [9] | Activity [10] | Activity [11] | Activity [12] | EC50 [13] | EC50 [14] | Activity [15] | Activity [16] | Activity [17] | MCC at 72 h [18] | Activity [19] |
| --- | --- | --- | --- | --- | --- | --- | --- | --- | --- | --- | --- | --- | --- | --- | --- | --- | --- | --- | --- |
| CC(C)c1ccc(Nc2nc(N)nc3c2ncn3C/C=C/CP(=O)(OCOC(=O)C(C)(C)C)OCOC(=O)C(C)(C)C)cc1 | > 100 µM | > 100 µM | inactive | > 100 µM | inactive | 46 µM | inactive | inactive | > 100 µM | inactive | inactive | inactive | > 20 µM | > 100 µM | inactive | inactive | inactive | > 100 µM | inactive |
| CC(C)(C)C(=O)OCOP(=O)(C/C=C/Cn1cnc2c(NC3CCCCC3)nc(N)nc21)OCOC(=O)C(C)(C)C | > 100 µM | 20 µM | inactive | > 100 µM | inactive | 9 µM | inactive | inactive | > 100 µM | inactive | inactive | inactive | 6.34 µM | > 100 µM | inactive | inactive | inactive | 100 µM | inactive |
| C=CCNc1ncnc2c1ncn2C/C=C/CP(=O)(OCOC(=O)C(C)(C)C)OCOC(=O)C(C)(C)C | > 100 µM | > 100 µM | inactive | > 100 µM | inactive | > 100 µM | inactive | inactive | > 100 µM | inactive | inactive | inactive | > 100 µM | > 100 µM | inactive | inactive | inactive | > 100 µM | inactive |
| CC(C)(C)C(=O)OCOP(=O)(C/C=C/Cn1cnc2c(=O)[nH]cnc21)OCOC(=O)C(C)(C)C | > 100 µM | > 20 µM | inactive | > 100 µM | inactive | 51.9 µM | inactive | inactive | > 100 µM | inactive | inactive | inactive | > 100 µM | > 100 µM | inactive | inactive | inactive | > 100 µM | inactive |
| CC(C)(C)C(=O)OCOP(=O)(C/C=C/Cn1cnc2c(Cl)ncnc21)OCOC(=O)C(C)(C)C | > 20 µM | > 20 µM | inactive | > 20 µM | inactive | 10.5 µM | inactive | inactive | > 20 µM | inactive | inactive | inactive | > 20 µM | > 20 µM | inactive | inactive | inactive | 100 µM | inactive |
| Nc1ccn(C[C@@H](CO)OCP(=O)(O)O)c(=O)n1 [CIDOFOVIR] | 1.2 µM | – | – | 1 µM | – | – | – | – | 10 µM | – | – | – | – | – | – | – | – | – | – |
| CC(C)c1ccc(Nc2ncnc3c2ncn3C/C=C/CP(=O)(OCOC(=O)C(C)(C)C)OCOC(=O)C(C)(C)C)cc1 | > 100 µM | > 20 µM | inactive | > 100 µM | inactive | 32.3 µM | inactive | inactive | > 100 µM | inactive | inactive | inactive | > 20 µM | > 100 µM | inactive | inactive | inactive | 100 µM | inactive |
| CC(C)(C)C(=O)OCOP(=O)(C/C=C/Cn1cnc2c(N)ncnc21)OCOC(=O)C(C)(C)C | > 100 µM | 13.5 µM | inactive | 45 µM | inactive | 11.6 µM | inactive | inactive | > 100 µM | inactive | inactive | inactive | 12.6 µM | 20 µM | inactive | inactive | inactive | > 100 µM | inactive |
| CC(C)(C)C(=O)OCOP(=O)(C/C=C/Cn1cnc2c(NC3CCCCC3)ncnc21)OCOC(=O)C(C)(C)C | > 100 µM | > 20 µM | inactive | > 100 µM | inactive | 11.4 µM | inactive | inactive | > 100 µM | inactive | inactive | inactive | 20 µM | > 100 µM | inactive | inactive | inactive | 100 µM | inactive |
| Nc1nc2c(ncn2COCCO)c(=O)[nH]1 [ACYCLOVIR] | – | – | – | – | – | 134 µM | – | – | > 250 µM | – | – | – | – | – | – | – | – | > 100 µM | – |
| CCCCNc1ncnc2c1ncn2C/C=C/CP(=O)(OCOC(=O)C(C)(C)C)OCOC(=O)C(C)(C)C | > 100 µM | > 100 µM | inactive | > 100 µM | inactive | 37.2 µM | inactive | inactive | > 100 µM | inactive | inactive | inactive | 100 µM | > 100 µM | inactive | inactive | inactive | > 100 µM | inactive |
| CC(C)(C)C(=O)OCOP(=O)(C/C=C/Cn1cnc2c(NC3CC3)ncnc21)OCOC(=O)C(C)(C)C | > 100 µM | 47.2 µM | inactive | > 100 µM | inactive | 39.6 µM | inactive | inactive | > 100 µM | inactive | inactive | inactive | 55.7 µM | > 100 µM | inactive | inactive | inactive | > 100 µM | inactive |
| O=c1[nH]c(=O)n([C@H]2C[C@H](O)[C@@H](CO)O2)cc1/C=C/Br [BRIVUDINE] | 0.08 µM | – | – | 50 µM | – | – | – | – | 5 µM | – | – | – | – | – | – | – | – | > 100 µM | – |
| CC(C)(C)C(=O)OCOP(=O)(C/C=C/Cn1cnc2c(Cl)nc(N)nc21)OCOC(=O)C(C)(C)C | > 20 µM | 2.2 µM | inactive | > 20 µM | inactive | 5.4 µM | inactive | inactive | > 20 µM | inactive | inactive | inactive | 4.4 µM | > 20 µM | inactive | inactive | inactive | > 100 µM | inactive |
| CC(C)(C)C(=O)OCOP(=O)(C/C=C/Cn1cnc2c(=O)n3cc[nH]c3nc21)OCOC(=O)C(C)(C)C | > 100 µM | 40.7 µM | inactive | > 100 µM | inactive | – | inactive | inactive | > 100 µM | inactive | inactive | inactive | 17.3 µM | > 100 µM | inactive | inactive | inactive | > 100 µM | inactive |
